Screening data (PubChem)
KLK7 zymogen act: proKLK7 (human) activation, primary screen; P49862; purified proKLK7, EDANS-DABCYL substrate fluorescence; 100% is mature enzyme control, 0% vehicle; activation, % at 7 µM; 370,000 compounds, 0.9% hits; AID 652039;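 active = activation above the mean of all tested compounds plus 3 SD, computed per campaign excluding outliers beyond control limits, cut at about 13% in these data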
Target sequence (P49862 whole entry, looked up): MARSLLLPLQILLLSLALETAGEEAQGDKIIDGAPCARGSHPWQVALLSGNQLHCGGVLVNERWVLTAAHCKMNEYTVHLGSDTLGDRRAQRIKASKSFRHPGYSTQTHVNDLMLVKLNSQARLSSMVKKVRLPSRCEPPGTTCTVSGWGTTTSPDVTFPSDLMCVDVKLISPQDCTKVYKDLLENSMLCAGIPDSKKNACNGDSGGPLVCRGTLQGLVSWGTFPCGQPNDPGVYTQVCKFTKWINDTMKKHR
Runt-SMMHC FRET: inhibitors of human RUNX1 Runt domain binding to CBFb-SMMHC; Q01196+Q13951; Cerulean-Runt/Venus-CBFb-SMMHC FRET ratio 530/480, 1 h; inhibition, % at 20 µM; 220,000 compounds, 0.74% hits;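 active = mean inhibition across duplicate retests at 20 µM reaching about 50%, limit read from the data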;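 note: 0% = DMSO wells and 100% = wells with excess untagged CBFb-SMMHC; inhibitors lower the FRET ratio by blocking Runt binding to CBFb-SMMHC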
MEX-5 binding: C. elegans MEX-5 TCR-2 RNA binding activity | 300,000 compounds, 0.38% hits | activity score (negative = inhibition of binding), % at 10 µM | AID 1832 | MEX-5/FITC-TCR2 RNA binding, fluorescence polarization; active compounds read low;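 active = inhibition past about -25% in most replicates, and total fluorescence under double the plate's negative control median, limit read from the data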;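 note: 0% = DMSO and -100% = 5 µM competing unlabeled TCR2 RNA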
Runt-CBFb FRET: blocks binding of human RUNX1 Runt domain to CBFb. Q01196+Q13951. Cerulean-Runt/Venus-CBFb FRET ratio 530/480, 1 h. inhibition, % at 20 µM. 220,000 compounds, 0.46% hits;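 active = inhibition over about 50% at 20 µM in the single-dose screen, limit read from the data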;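 note: 0% = DMSO wells and 100% = excess unlabeled CBFb competitor control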
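Assay system: Cerulean-Runt domain / Medium: Tris 50 mM pH 7.5, KCl, K2SO4, 0.01% BSA / Timing: protein complex preformed 1 h, compound exposure 1 h, room temperature, dark / Measured by: FRET, excitation 422 nm, emission at 530 and 480 nm / Evaluation: loss of energy transfer signal / Control set: 5 µM unlabeled CBFb as full-inhibition high control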
RanGTP-Imp inh: inhibitors of RanGTP-importin-beta interaction, primary screen, biochemical, FRET, CFP-Ran, YFP-importin-beta, homogeneous; cell-free CFP-Ran/YFP-importin-beta FRET ratio; inhibition, % (test concentration not listed); 300,000 compounds, 1.1% hits;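 active = more than half of the replicate wells show a fall in the fluorescence ratio signal beyond about 16%, limit read from the data, passing the limit was not always enough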;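 note: 0% = DMSO wells and 100% = Ran loaded with GDP instead of GTP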
Starred values were filed as active, the others as inactive. A selection: hits, their analogues and other compounds. The true share with any hit is near 2.1%.

CCOC(=O)/C(C#N)=C(C)/C=C1\Sc2ccccc2N1CC was read as KLK7 zymogen act 0, Runt-SMMHC FRET -40, MEX-5 binding inconclusive, Runt-CBFb FRET -37 and RanGTP-Imp inh 19*.
For COC/C=C/C1=CC2=CC(=O)C(C)(OC(=O)C3CCCC3)C(=O)C2=CO1 (configuration not stated) the results were KLK7 zymogen act 1, Runt-SMMHC FRET -13, MEX-5 binding -3, Runt-CBFb FRET 1 and RanGTP-Imp inh 1.
Screening O=C1C2C3CCC(O3)C2C(=O)N1c1cccc(O)c1 (configuration not stated) returned KLK7 zymogen act 0, MEX-5 binding 1 and RanGTP-Imp inh 33*.
For O=C(CC1C(=O)NCCN1Cc1c(F)cccc1Cl)NC1CCCC1 (configuration not stated) the results were KLK7 zymogen act 0, Runt-SMMHC FRET 2, MEX-5 binding -1, Runt-CBFb FRET 0 and RanGTP-Imp inh 2.
For N#C/C(=C\c1ccc(N2CCOCC2)o1)C(=O)NCC1CCCO1 (configuration not stated) the results were KLK7 zymogen act 0, Runt-SMMHC FRET 10, MEX-5 binding inconclusive, Runt-CBFb FRET 10 and RanGTP-Imp inh 12.
Screening CC(C)(C)c1cc(C(=O)NCC(=O)OCC(=O)c2cccc([N+](=O)[O-])c2)cc(C(C)(C)C)c1 returned KLK7 zymogen act 1, Runt-SMMHC FRET -1, MEX-5 binding -2, Runt-CBFb FRET -5 and RanGTP-Imp inh 32*.
COc1ccc(-c2c(Sc3ccccc3)c3cc(-c4ccc(OC)c(F)c4)ccc3n2C)cc1 was read as KLK7 zymogen act -2.
`Cc1cccn2c(=O)c3cc(C(=O)N4COCC4(C)C)n(Cc4ccccc4)c3nc12` gave KLK7 zymogen act -5, MEX-5 binding -2 and RanGTP-Imp inh -1.
For CCCNC(=O)c1ccc2c(=O)c(O)c(-c3ccc(F)cc3)[nH]c2c1 the results were Runt-SMMHC FRET -121, MEX-5 binding -90*, Runt-CBFb FRET -202 and RanGTP-Imp inh -35.
CC1CCCN(c2nc3ccccc3nc2C(C#N)S(=O)(=O)c2cccs2)C1 (configuration not stated) was read as KLK7 zymogen act 0, Runt-SMMHC FRET 0, MEX-5 binding -50*, Runt-CBFb FRET 15 and RanGTP-Imp inh inconclusive.
`CN1CCc2c(sc3c2C(=O)NC(/C=C/c2ccco2)N3)C1` (configuration not stated) gave KLK7 zymogen act 0, MEX-5 binding -7 and RanGTP-Imp inh 78*.
For O=c1[nH]c(NCCO)c(N=Cc2ccccc2)c(=O)[nH]1 the results were KLK7 zymogen act 2, MEX-5 binding -6 and RanGTP-Imp inh 164*.
For Cc1cc(/C=N/NC(=O)Cn2c3ccccc3c(=O)c3ccccc32)c(C)n1-c1ccccc1 the results were KLK7 zymogen act 3, Runt-SMMHC FRET 24, MEX-5 binding 4 and RanGTP-Imp inh 94*.
Screening O=C1NC(c2ccc3c(c2)OCO3)Nc2ccccc21 (configuration not stated) returned KLK7 zymogen act 7, Runt-SMMHC FRET 5, MEX-5 binding 1, Runt-CBFb FRET 0 and RanGTP-Imp inh -5.
For O=C(CSc1ccc(-c2cccnc2)nn1)Nc1ccc(F)cc1 the results were KLK7 zymogen act 1, MEX-5 binding 2 and RanGTP-Imp inh 4.
`CCCCN(CC)Cc1c(O)ccc2c(-c3ccccc3)cc(=O)oc12` gave KLK7 zymogen act 7, Runt-SMMHC FRET -30, MEX-5 binding 0, Runt-CBFb FRET -11 and RanGTP-Imp inh 1.
For c1coc(CNc2c3c(nc4ccccc24)CCC3)c1 the results were KLK7 zymogen act -1, Runt-SMMHC FRET 44, MEX-5 binding -14, Runt-CBFb FRET 12 and RanGTP-Imp inh 79*.
`O=C(CCCCl)Oc1ccc2cc(-c3ccc4ccccc4n3)c(=O)oc2c1` gave KLK7 zymogen act 11, Runt-SMMHC FRET 86*, MEX-5 binding 0, Runt-CBFb FRET 19 and RanGTP-Imp inh 102*.
COC(=O)c1csc(S(=O)(=O)N2CCCCC2)c1OC was read as KLK7 zymogen act 1, Runt-SMMHC FRET -4, MEX-5 binding 0, Runt-CBFb FRET 1 and RanGTP-Imp inh -1.
For CCC(CC)c1nnc(NC(=O)C2COc3ccccc3O2)s1 (configuration not stated) the results were KLK7 zymogen act 0, Runt-SMMHC FRET 1, MEX-5 binding 3, Runt-CBFb FRET -1 and RanGTP-Imp inh 21*.
For CN1C(=O)C2(Nc3ccccc3-c3nc4ccccc4n32)c2ccccc21 (configuration not stated) the results were KLK7 zymogen act -1, Runt-SMMHC FRET 3, MEX-5 binding 0, Runt-CBFb FRET 2 and RanGTP-Imp inh 0.
`COC(=O)c1c(=O)n(O)c2ccc(OC)cc2[n+]1[O-]` gave Runt-SMMHC FRET -381, MEX-5 binding -30*, Runt-CBFb FRET -101 and RanGTP-Imp inh -28.
Screening COCCn1c(-c2ccc(OC)cc2)nc2ccccc21 returned KLK7 zymogen act 1, Runt-SMMHC FRET 0, MEX-5 binding 0, Runt-CBFb FRET 2 and RanGTP-Imp inh -3.
Screening O=C1CCCC(O)=C1N=Nc1ccc(C(=O)O)cc1 returned KLK7 zymogen act 0, Runt-SMMHC FRET -6, MEX-5 binding -26*, Runt-CBFb FRET 4 and RanGTP-Imp inh -2.
Screening CCOc1cc(/C=N/NC(=O)N/N=C/c2ccc(O)c(OCC)c2)ccc1O returned KLK7 zymogen act 0, MEX-5 binding 1 and RanGTP-Imp inh 2.
`COc1ccccc1N(C)S(=O)(=O)c1ccc(C(=O)N(C)Cc2ccc(Cl)s2)cc1` gave KLK7 zymogen act 0.
`O=C(O)c1ccc(N/N=C/c2ccc(-c3ccc(Cl)cc3Cl)o2)cc1` gave KLK7 zymogen act -1, Runt-SMMHC FRET 81*, MEX-5 binding -1, Runt-CBFb FRET 80* and RanGTP-Imp inh 88*.
Screening CCOC(=O)CSc1ccc(-c2nc3cc(C)c(C)cc3[nH]2)cn1 returned KLK7 zymogen act 5, Runt-SMMHC FRET -8, MEX-5 binding 0, Runt-CBFb FRET -3 and RanGTP-Imp inh 5.
`Cc1cccc(N2CCN(C(=O)Cn3sc4nc(C)cc(C)c4c3=O)CC2C)c1` (configuration not stated) gave Runt-SMMHC FRET 74*, MEX-5 binding -2, Runt-CBFb FRET -20 and RanGTP-Imp inh 2.
C=CCn1c(SCC(=O)NNC(=O)Nc2ccc(C)cc2)nnc1-c1ccccc1 was read as KLK7 zymogen act 0, Runt-SMMHC FRET -2, MEX-5 binding -7, Runt-CBFb FRET 1 and RanGTP-Imp inh -1.
`O=[N+]([O-])c1ccc(/C=N/n2cnc3ccccc32)s1` gave KLK7 zymogen act 0, Runt-SMMHC FRET -4, MEX-5 binding -41*, Runt-CBFb FRET -1 and RanGTP-Imp inh -13.
For CCN(CC)CCN1C(=O)C(O)=C(C(=O)c2ccco2)C1c1ccccn1 (configuration not stated) the results were KLK7 zymogen act 1, Runt-SMMHC FRET 10, MEX-5 binding -5, Runt-CBFb FRET 9 and RanGTP-Imp inh 59*.
For COc1cc(C)ccc1OCc1cc(C(=O)NC(c2ccccn2)C(F)(F)F)no1 (configuration not stated) the results were KLK7 zymogen act 0.
